Where “and” joins values, the source holds several entries; their conditions need not be identical. Equal entries are not always repeated.

In one test the target is T1, NS3 (Hepatitis C virus, UniProt A3EZJ3). Kind of test: Dissociation constant for HCV NS3 protease substrate binding site. Details: species or system Hepacivirus hominis; call rule not given here.
T1 sequence (A3EZJ3 whole entry): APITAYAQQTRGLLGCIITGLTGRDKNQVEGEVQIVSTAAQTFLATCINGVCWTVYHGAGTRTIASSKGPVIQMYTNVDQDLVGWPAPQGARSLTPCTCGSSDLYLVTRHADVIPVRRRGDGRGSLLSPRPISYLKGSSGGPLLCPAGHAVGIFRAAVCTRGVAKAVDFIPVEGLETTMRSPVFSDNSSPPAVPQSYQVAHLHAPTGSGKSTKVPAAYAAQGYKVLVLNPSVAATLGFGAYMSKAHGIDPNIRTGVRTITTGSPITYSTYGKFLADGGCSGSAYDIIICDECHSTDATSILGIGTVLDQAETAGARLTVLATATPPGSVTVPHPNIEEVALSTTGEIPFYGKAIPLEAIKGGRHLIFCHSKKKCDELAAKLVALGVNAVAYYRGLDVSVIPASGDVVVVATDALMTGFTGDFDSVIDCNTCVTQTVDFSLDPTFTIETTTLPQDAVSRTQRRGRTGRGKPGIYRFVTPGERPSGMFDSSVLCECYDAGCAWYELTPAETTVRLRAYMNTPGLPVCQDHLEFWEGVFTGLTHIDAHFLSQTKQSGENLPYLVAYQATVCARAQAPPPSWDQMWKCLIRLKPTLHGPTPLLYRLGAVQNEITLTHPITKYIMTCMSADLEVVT
Settings: not given
A digest of the protocol:
(§1)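 Uniformly 15N-labeled single-chain ns4a–ns3p, 0.2 mM, in 75 mM potassium phosphate pH 6.5, 20 mM DTT, 95/5% H2O/D2O, 0.015% sodium azide. Spectra were recorded with and without compound at several compound concentrations. KD and bound shift were fitted by nonlinear least squares to a single-site binding equation, with total compound and protein concentrations known.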
In general, Kd refers to the constant that tells how readily two partners part at equilibrium. Consider `CC(=O)N[C@H](Cc1cc(I)c(O)c(I)c1)C(=O)O`, for which the Kd entry is listed as “Active”.

With `O=C(c1ccc(Cl)cc1)c1cccc(Cl)c1C(=O)O`, the Kd entry is recorded as “Insoluble”. With `Oc1c(I)cc(CCc2ccncc2)cc1I`, the Kd entry is “Not Active”. Regarding `CC(C)(C)OC(=O)N[C@H](Cc1cc(I)c(O)c(I)c1)C(=O)O`, the Kd result is on record as “Active”. Consider `COc1ccc(C(=O)c2cc(OC)ccc2C(=O)O)cc1`, for which the Kd result was “Insoluble”. The same measure, in the same setting: the value for `CCOC(=O)C(Cc1cc(I)c(O)c(I)c1)c1ccccc1` (configuration not stated) was “Not Active”; that for `CC(C)(C)OC(=O)N[C@@H](Cc1cc(I)c(O)c(I)c1)C(=O)O` was “Active”.

The same test, now with this note: read-out: Kd.
Regarding `CC(=O)c1ccc(OCC(=O)O)cc1`, the Kd is over 20000 µM. The same measure, in the same setting: to `Cn1c(C(=O)O)cc2ccccc21` belongs 8100 µM; to `O=C(O)c1cc2c(Cl)cccc2[nH]1`, 800 µM; to `COc1ccc2sc(C(=O)O)cc2c1`, 8000 µM. Same read-out and setting: to `Cc1ccc(N)cc1NC(=O)c1ccc(N)cc1` belongs 100000 µM.

Regarding `O=C(O)c1cc2cc(Cl)ccc2[nH]1` [5-CHLOROINDOLE-2-CARBOXYLIC ACID], the Kd amounted to 300 µM. The same measure, in the same setting: to `COC(=O)[C@H](N)Cc1cc(I)c(O)c(I)c1` belongs over 2500 µM; to `O=C(O)CCCc1cc(I)c(O)c(I)c1`, 140 µM; to `COc1ccc(NC(=O)C(C)(C)C)cc1`, over 100 µM. Same read-out and setting: the value for `COc1ccc(C(=O)c2ccccc2C(=O)O)cc1` was 1000 µM.

Turning to `CC(=O)c1ccc(OCCC(=O)O)cc1`, the Kd is over 20000 µM. Turning to `O=C(O)c1cc2ccccc2[nH]1` [INDOLE-2-CARBOXYLIC ACID], the Kd was 12000 µM.

As to `O=C(CCCl)Nc1ccc(O)cc1`, the Kd amounted to 55000 µM.

Consider `O=C(O)c1ccccc1Cc1ccc(O)cc1`, for which the Kd is over 7000 µM. Regarding `O=C(O)C(Cc1cc(Br)c(O)c(Br)c1)c1ccccc1` (configuration not stated), the Kd is over 8000 µM. On to `O=C(O)C(Cc1cc([N+](=O)[O-])c(O)c([N+](=O)[O-])c1)c1ccccc1` (configuration not stated), for which the Kd is over 8000 µM. `O=C(O)c1ccccc1C(=O)c1cccc(Cl)c1`: the Kd is over 10000 µM. With `O=C(O)c1cc(Br)ccc1C(=O)c1ccc(O)cc1`, the Kd is over 600 µM.

`O=C(O)C(Cc1ccc(O)cc1)c1ccccc1` (configuration not stated): the Kd was over 8000 µM.

Turning to `O=C(O)c1ccccc1Cc1ccc(Cl)cc1`, the Kd is over 7000 µM. On to `Nc1ccc(C(=O)c2ccccc2)cc1`, for which the Kd was > 30 µM and ~20 µM. Still for that read-out and setting: to `O=C(O)c1ccccc1Oc1ccc(Cl)cc1` belongs 7000 µM; to `O=C(O)c1cc2cccc(Cl)c2[nH]1`, 1400 µM; to `COc1ccc(C(=O)C2CC2)cc1`, over 20000 µM. Still for that read-out and setting: the value for `COc1c(I)cc(CC(C(=O)O)c2ccccc2)cc1I` (configuration not stated) was over 1600 µM; that for `COc1ccc(NC(=O)C2(C)CC2)cc1` was over 60000 µM; that for `Nc1ccc(C(=O)O)cc1` [AMINOBENZOIC ACID] was over 40000 µM.

`O=C(O)c1cc2ccccc2o1`: the Kd was 6400 µM. On to `COc1ccc2[nH]c(C(=O)O)cc2c1`, for which the Kd came to 4000 µM. Still for that read-out and setting: the value for `O=C(O)COc1c(I)cc(CC(C(=O)O)c2ccccc2)cc1I` (configuration not stated) was over 8000 µM; that for `COc1ccc(NC(=O)CCC(=O)O)cc1` was over 110000 µM; that for `COC(=O)c1cccc(C(=O)c2ccc(Cl)cc2)c1C(=O)O` was over 10000 µM.

`O=C(O)c1ccccc1C(=O)c1ccc(F)cc1`: the equilibrium dissociation constant (Kd) is about 4000 µM. For the molecule `O=C(O)Cc1ccccc1C(=O)c1ccc(Cl)cc1`, the Kd came to 4000 µM. Turning to `O=C(O)c1ccccc1C(=O)c1ccc(C(F)(F)F)cc1`, the equilibrium dissociation constant (Kd) was 4000 µM. Same read-out and setting: the value for `COc1ccc(C(=O)c2ccc[nH]2)cc1` was over 20 µM; that for `Nc1ccc(C(=O)Nc2ccc(Cl)c(N)c2)cc1` was 20000 µM. With `CC1(C(=O)Nc2ccc(O)cc2)CC1`, the Kd was found to be 8400 µM. Still for that read-out and setting: to `Nc1ccc(C(=O)c2cccnc2N)cc1` belongs 70000 µM; to `O=C(O)CC(c1ccccc1)c1cc(I)c(O)c(I)c1` (configuration not stated), 40 µM. Regarding `COc1ccc(NC(=O)c2ccccc2C(=O)O)cc1`, the Kd was found to be 22000 µM. On the same count and under the same terms, the value for `O=C(O)c1ccccc1C(=O)c1ccc(O)cc1` was 1600 µM. For `Cc1ccc(NC(=O)c2ccc(N)cc2)c(N)c1`, the Kd is over 20000 µM. Regarding `O=C(O)c1cc(I)c(O)c(I)c1`, the Kd is 420 µM. Same read-out and setting: to `CN(C)C(=O)c1cccc(C(=O)c2ccc(Cl)cc2)c1C(=O)O` belongs over 10000 µM; to `O=C(O)c1ccccc1C(=O)c1ccc(Cl)cc1`, about 3 µM; to `Nc1ccc(C(=O)c2ccc(N)cc2)cc1`, over 20000 µM. Take `O=C(O)c1cc2cc(F)ccc2[nH]1` [5-FLUOROINDOLE-2-CARBOXYLIC ACID]: the Kd came out at 2.9 µM.

As for `O=C(O)c1cc2cc(Br)ccc2[nH]1`, the Kd was found to be 200 µM. Still for that read-out and setting: to `O=C(O)C(F)(F)C(F)(F)C(=O)O` belongs about 5.2 µM. The same measure, in the same setting: the value for `CON(C)C(=O)Nc1ccc(O)c(C(F)(F)F)c1` was 8000 µM; that for `O=C(O)c1cc2cccc(Br)c2[nH]1` was 1000 µM. Same read-out and setting: to `COc1ccc(CC(C(=O)O)c2ccccc2)cc1` (configuration not stated) belongs over 8000 µM. With `CNC(=O)Nc1ccc(C(=O)O)cc1`, the Kd was over 210000 µM. On to `Cc1ccc(C(=O)c2ccccc2C(=O)O)cc1`, for which the Kd stood at 1600 µM. Same read-out and setting: to `O=C(O)c1ccc(O)cc1C(=O)c1ccc(O)cc1` belongs over 10000 µM; to `COc1ccc(NC(=O)C(C)C)cc1`, 70000 µM. On the same count and under the same terms, to `Cc1ccc2[nH]c(C(=O)O)cc2c1` belongs 1200 µM; to `Nc1ccc(CC(C(=O)O)c2ccccc2)cc1` (configuration not stated), over 8000 µM; to `O=C(O)CCc1cc(I)c(O)c(I)c1`, 90 µM. The same measure, in the same setting: the value for `O=C(O)c1cc2ccccc2s1` was 1700 µM. For `CC(C)C(=O)Nc1ccc(O)c(C(F)(F)F)c1`, the Kd is 8000 µM. On the same count and under the same terms, the value for `CC1(C(=O)Nc2ccc(O)c(C(F)(F)F)c2)CC1` was 690 µM; that for `O=C(O)c1ccccc1Oc1ccc(F)cc1` was 7000 µM. On the same count and under the same terms, to `O=C(O)CCCc1ccc(C(=O)c2ccccc2C(=O)O)cc1` belongs 40000 µM; to `O=C(O)C(Cc1cc(I)c(O)c(I)c1)c1ccccc1` (configuration not stated) [IODOALPHIONIC ACID], 110 µM; to `Nc1cc(O)nc(-c2cc(I)c(O)c(I)c2)n1`, about 230 µM. On to `CCC(=O)Nc1ccc(O)cc1` [PARAPROPAMOL], for which the Kd is 34000 µM. The same measure, in the same setting: the value for `O=C(O)c1cc2cc(Cl)ccc2o1` was 2200 µM; that for `CC(C)C(=O)Nc1ccc(O)cc1` was 17000 µM; that for `O=C(/C=N/O)Nc1ccc(C(=O)O)cc1` was over 250 µM. Take `O=C(O)c1cc2ccc(Cl)cc2[nH]1`: the Kd was 400 µM. As for `COc1ccc(N)cc1NC(=O)c1ccc(N)cc1`, the Kd was over 20000 µM. The same measure, in the same setting: the value for `CN(C)C(=O)Nc1ccc(O)c(C(F)(F)F)c1` was 12000 µM; that for `Cc1ccc(C(=O)O)c(C(=O)c2ccc(O)cc2)c1` was over 5000 µM; that for `c1ccc2c(c1)NC1SCCCN21` (configuration not stated) was about 1.9 µM.

The target of another test is T1, NS3. Description: Dissociation constant for HCV NS3 protease substrate binding site; protein precipitation at 1:2 compound [100 uM]/protein ratio.
Settings: not given
Set-up: species or system Hepacivirus hominis. The method in brief:
as §1
As for `CC(C)c1ccc(C(Cc2cc(I)c(O)c(I)c2)C(=O)O)cc1` (configuration not stated), the Kd entry is “No Delta CS”. For the molecule `O=C(O)C(Cc1cc(I)c(O)c(I)c1)c1ccc(-c2ccccc2)cc1` (configuration not stated), the Kd result is “No Delta CS”. Same read-out and setting: the value for `O=C(O)C(Cc1cc(I)c(O)c(I)c1)c1ccc2ccccc2c1` (configuration not stated) was “No Delta CS”.

For another test, the target named is T1, NS3. Description: Inhibition constant for HCV NS3 protease substrate binding site.
Settings: not given
Set-up: species or system Hepacivirus hominis.
A word on the Ki: it is a dissociation constant, usually derived from enzyme kinetics or from competition with a known ligand. As for `CC(C)(C)OC(=O)c1ccccc1C(=O)c1ccc(OCCCOC(=O)N[C@@H](Cc2cc(I)c(O)c(I)c2)C(=O)OC(C)(C)C)cc1`, affinity was put at a Ki of 1 µM. On to `CC(=O)N[C@H](Cc1cc(I)c(O)c(I)c1)C(=O)O`, for which affinity was put at a Ki of 210 µM.

The molecule `O=C(O)CCCc1cc(I)c(O)c(I)c1` came in with a Ki of 180 µM.

For the molecule `CC(C)(C)OC(=O)N[C@H](Cc1cc(I)c(O)c(I)c1)C(=O)O`, the affinity corresponds to a Ki of 260 µM. On the same count and under the same terms, the value for `O=C(O)CC(c1ccccc1)c1cc(I)c(O)c(I)c1` (configuration not stated) was 100 µM; that for `O=C(O)c1cc(I)c(O)c(I)c1` was 600 µM.

`O=C(O)CCc1cc(I)c(O)c(I)c1` displayed a Ki of 80 µM. On to `Cc1ccc(S(=O)(=O)NNC(=S)c2ccccc2)cc1`, for which the inhibitory constant (Ki) is 650 µM.

On to `O=C(O)C(Cc1cc(I)c(O)c(I)c1)c1ccccc1` (configuration not stated) [IODOALPHIONIC ACID], for which the Ki is 140 µM.

The molecule `O=C(N[C@@H](Cc1cc(I)c(O)c(I)c1)C(=O)O)OCCCOc1ccc(C(=O)c2ccccc2C(=O)O)cc1` returned a Ki of 0.8 µM. Same read-out and setting: the value for `CC(C)(C)OC(=O)N[C@@H](Cc1cc(I)c(O)c(I)c1)C(=O)O` was 310 µM.

For the origin of these results see ChEMBL document CHEMBL1148307, “Non-peptidic small-molecule inhibitors of the single-chain hepatitis C virus NS3 protease/NS4A cofactor complex discovered by structure-based NMR screening” (J Med Chem, 2004).
